hERG protect – hERG rescue from dofetilide block, primary screen, cell-based, CHO-hERG, FluxOR thallium flux, dofetilide IC70 | dofetilide IC70 present | hit rate 0.51% among 310,000 | AID 1511, 2009 | Voltage-gated inwardly rectifying potassium channel KCNH2 (Homo sapiens), Q12809 | activation (rescue from dofetilide block), less the hit threshold, % at 10 µM;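 active = activation above the mean of controls blocked by dofetilide plus 5 SD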;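 note: thallium influx through hERG after potassium depolarization seen as dye fluorescence rise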
KCNQ1 inh – inhibitors of human KCNQ1 channel, primary screen, cell-based, thallium flux, high-throughput; B-score at 10 µM; Potassium voltage-gated channel subfamily KQT member 1 (Homo sapiens), P51787; CHO-K1 KCNQ1, FluxOR thallium flux fluorescence; hits give high values; hit rate 1.3% among 310,000;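 active = compounds whose thallium flux B-score, printed positive for inhibition, exceeds three library SD while starting fluorescence stays within three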;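 note: channel opened by potassium depolarization with thallium stimulus after 20 min compound exposure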
KCNK3 block – human KCNK3 channel inhibitors, primary screen, CHO cells, FluxOR thallium flux, B-score. hit rate 0.84% among 340,000. B-score at 10 µM. Potassium channel subfamily K member 3 (Homo sapiens), O14649. AID 602410, 2012. FluxOR fluorescence; hits give low values;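 active = B-score under library mean minus 4 SD, starting fluorescence ratio at most library mean plus 5 SD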;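 note: more negative B-score means stronger inhibition of thallium flux through KCNK3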
Kir21 block – inhibitors of mouse Kir2.1 inward-rectifier potassium channel; Inward rectifier potassium channel 2 (Mus musculus), P35561; HEK293-Kir2.1, FluxOR thallium flux fluorescence; hits give low values; B-score at 10 µM; hit rate 0.85% among 310,000; AID 1672, 2009;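 active = fluorescence ratio B-score at or below minus 3 SD of library scores, with starting-brightness B-score within 2 SD, cut at about -4.2 in these data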;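 note: channel flux triggered by added potassium and thallium sulfate stimulus; B-score of peak minus minimum fluorescence over baseline after thallium stimulus; more negative B-score means stronger Kir2.1 block with less thallium influx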
KCNK9 inh – KCNK9 potassium channel inhibitors, primary screen, HEK293 cells, thallium flux. Potassium channel subfamily K member 9 (Homo sapiens), Q9NPC2. FluxOR thallium flux fluorescence; hits give low values. B-score at 10 µM. hit rate 1.2% among 310,000. AID 488922, 2010;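 active = ratio B-score over 3 SD below the library mean, with starting fluorescence within 5 SD of its mean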;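 note: negative B-score means less thallium flux so channel inhibition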
Target sequence (Q9NPC2 whole entry, looked up): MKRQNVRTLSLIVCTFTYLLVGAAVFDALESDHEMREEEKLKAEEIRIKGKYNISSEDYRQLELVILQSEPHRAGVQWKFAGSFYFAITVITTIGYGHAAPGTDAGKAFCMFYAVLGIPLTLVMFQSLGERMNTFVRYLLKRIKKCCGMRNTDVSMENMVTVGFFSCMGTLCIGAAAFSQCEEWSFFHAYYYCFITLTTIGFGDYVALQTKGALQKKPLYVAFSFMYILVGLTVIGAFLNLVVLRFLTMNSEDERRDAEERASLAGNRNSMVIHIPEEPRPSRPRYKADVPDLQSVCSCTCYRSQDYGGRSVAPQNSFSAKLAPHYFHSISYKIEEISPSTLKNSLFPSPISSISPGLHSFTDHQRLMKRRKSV
KCNQ1 act – potentiators or activators of KCNQ1 channel, primary screen, cell-based, thallium flux, high-throughput; Potassium voltage-gated channel subfamily KQT member 1 (Homo sapiens), P51787; B-score at 10 µM; CHO-K1 KCNQ1, thallium flux FluxOR fluorescence; hits give high values; hit rate 0.35% among 310,000;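 active = fluorescence ratio B-score, a plate-corrected score, at least three library SD, with initial intensity B-score within 5 SD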
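Material: CHO-K1 cells stably expressing KCNQ1. Medium: assay buffer for compound exposure, DMSO matched across wells. Reagent: K+/Tl+ depolarizing stimulus. Compound dosing: single-concentration screen. Times: 37 °C overnight plating, 90-min dark dye load, 20-min compound pretreatment. Technique: FluxOR Tl+ flux fluorescence.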
KCNK9 block conf – KCNK9 potassium channel inhibitors, confirmation, HEK293 cells, thallium flux, duplicate; shares compounds with KCNK9 inh; hit rate 43% among 4,900; FluxOR thallium flux fluorescence; inhibition, % at 10 µM; AID 492992, 2010;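 active = thallium signal inhibited by more than 5 SD of the compound-free buffer control wells, on both duplicate plates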;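 note: 0% = assay buffer control wells without compound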
Kir21 sel – mouse Kir2.1 channel inhibition, confirmation, selectivity assay for KCNK9 modulator project, cell-based, HEK293, thallium flux; AID 492993, 2010; inhibition, % at 10 µM; shares compounds with KCNK9 inh; Kir2.1 cells, FluxOR thallium flux fluorescence; hit rate 4% among 4,900;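 active = thallium signal drop more than 5 SD beyond the mean of the no-compound control wells, seen in both duplicate plates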;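 note: signal is fluorescence rise after thallium addition divided by baseline fluorescence; plate controls were assay buffer only for no effect and full block by chlorpromazine control for full effect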
HEK293 Tl ctr – thallium flux in non-induced HEK293 cells, confirmation, counter-screen for KCNK9 inhibitor project, cell-based, second counter screen, non-induced KCNK9-HEK293 | shares compounds with KCNK9 inh | AID 492997, 2010 | FluxOR thallium flux | inhibition, % at 10 µM | hit rate 40% among 4,900;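 active = thallium signal drop beyond 5 SD of the untreated control mean, on both duplicate plates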;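 note: plate controls were buffer only IC0 wells for no effect and SID17386958 at its maximal inhibitory level for full effect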
* marks the source's active call; other numbers are inactive results; i = inactive; x = not tested or not shown. Shown are actives, neighbours in structure and some others; about 3.7% of the full set was active somewhere.

SMILES | hERG protect | KCNQ1 inh | KCNK3 block | Kir21 block | KCNK9 inh | KCNQ1 act | KCNK9 block conf | Kir21 sel | HEK293 Tl ctr
CC(=O)Nc1cc(C(F)(F)F)ccc1Oc1cccc(Br)c1 | -9.7 | i | i | 0.73 | i | i | x | x | x
CCOC(=O)C1(Cc2ccccc2)CCN(Cc2cccc3nccnc23)CC1 | -0.4 | i | i | -1.5 | i | i | i | i | i
O=C(CCCC(=O)c1ccc(F)cc1)c1ccc(F)cc1 | -8.9 | i | i | 0.21 | i | i | x | x | x
NC(=O)COc1ccc(/C=N\NC(=O)CC(=O)NCCc2ccccc2)cc1 | -6.1 | i | i | 0.44 | i | i | x | x | x
Brc1cccc(OCCN2CCc3ccccc3C2)c1 | -8.8 | i | i | 0.76 | i | i | i | i | i
CC1(C)CC(NC(=O)c2cccc(S(=O)(=O)Nc3cccc(Cl)c3)c2)CC(C)(C)N1 | x | x | i | x | x | x | x | x | x
COc1ccc(C(=S)N2CCOCC2)cc1OC(=O)c1ccccc1 | -6.4 | i | i | -1.62 | i | i | x | x | x
CCOC(=O)[C@@H]1[C@H]2COc3ccc(Br)cc3[C@@H]2N2C(=O)N(c3ccc(C(F)(F)F)cc3)C(=O)[C@@]12C | -5.2 | i | i | -0.92 | -12.1* | i | 74.0%* | i | 41.0%*
CCC(CC)COC(=O)C1=C(C)NC(=O)NC1c1cccc([N+](=O)[O-])c1 (centres undefined) | -4.5 | i | i | 0.01 | i | i | x | x | x
COc1ccc(-c2cc(C(F)(F)F)n3ncc(C(=O)N(C)Cc4ccccc4)c3n2)cc1 | -14.6 | i | i | 0.51 | i | i | i | i | i
COC(=O)c1ccc(CNC(=O)COC(=O)c2cccs2)cc1 | x | x | i | x | x | x | x | x | x
COc1ccc2c(C)cc(SCC(=O)Nc3nsc(-c4ccc(C)cc4)n3)nc2c1 | -21.5 | i | i | -0.3 | -13.7* | i | 48.0%* | i | i
COc1ccc(CN2CCN(C(=O)c3ccccc3C(=O)c3ccccc3)CC2)cc1OC | x | x | i | x | x | x | x | x | x
CCOC(=O)Cc1csc(SCC(=O)Nc2cccc(Cl)c2)n1 | -9.3 | i | i | 1.02 | i | i | x | x | x
O=C(OCC(=O)N1CCCc2ccccc21)c1cccc(C(F)(F)F)c1 | -12.1 | i | i | 0.01 | i | i | i | i | i
COC(=O)c1sc2ccccc2c1NC(=O)c1ccc(S(=O)(=O)N2CC(C)CC(C)C2)cc1 (centres undefined) | -7.2 | i | i | 0.1 | i | i | x | x | x
CCCc1nnn(S(=O)(=O)c2ccc([N+](=O)[O-])cc2)c1CCC | x | x | i | x | x | x | x | x | x
CC(=O)N1N=C(c2cccc([N+](=O)[O-])c2)OC1c1ccc(Cl)cc1Cl (centres undefined) | -3.4 | i | i | 1.85 | i | i | x | x | x
CC(NC(=O)Nc1ccc(Cl)cc1)C1CCCO1 (centres undefined) | -3.0 | i | i | -0.34 | i | i | x | x | x
COc1ccc(/C=C2\SC(=S)N(NS(=O)(=O)c3ccccc3)C2=O)c(OC)c1 | -8.2 | i | i | 2.51 | i | 19* | i | i | i
O=C(NCc1ccccn1)C(=O)NCC1OCCN1S(=O)(=O)c1ccc(Cl)cc1 (centres undefined) | -6.8 | i | i | -0.06 | i | i | x | x | x
CCOC(=O)C1(Cc2ccccc2)CCN(Cc2cccn2-c2nccs2)CC1 | -6.8 | i | i | -0.53 | i | i | i | i | i
COc1ccc(-c2csc(Nc3ccc(S(=O)(=O)Nc4cc(C)on4)cc3)n2)cc1C | -38.4 | i | i | -0.64 | -8.74* | i | 55.5%* | i | i
CCN(Cc1ccccc1)C(c1cccs1)c1nnnn1C1CCCCC1 (centres undefined) | -4.6 | i | i | 0.9 | -12* | i | 55.5%* | i | 34.5%*
O=C(NNC(=S)NC(=O)c1cccc([N+](=O)[O-])c1)c1ccc(Br)cc1 | -6.9 | i | i | 0.39 | i | i | x | x | x
SMILES | hERG protect | KCNQ1 inh | KCNK3 block | Kir21 block | KCNK9 inh | KCNQ1 act | KCNK9 block conf | Kir21 sel | HEK293 Tl ctr
CCOC(=O)CSc1nc(C2CC2)cc(-c2ccc(Cl)cc2)c1C#N | -3.5 | i | i | -2.15 | -9.47* | i | 53.5%* | i | i
CCN1C(=O)/C(=C\c2ccncc2)SC1=Nc1ccc(C)c(C)c1 | -10.7 | i | i | -0.17 | i | i | i | i | i
C=CCN([C@H](C(=O)OC)C(C)C)S(=O)(=O)CCNCc1ccccc1 | x | x | i | x | x | x | x | x | x
COC(=O)C1=C(N)Oc2cc(C)n(CC3CCCO3)c(=O)c2C1c1ccc(Cl)c(Cl)c1 (centres undefined) | -12.7 | i | i | -0.46 | -9.05* | i | 35.0%* | i | 52.0%*
Clc1cccc(-c2cc3nc4c(c(NCc5ccco5)n3n2)CCCC4)c1 | -11.7 | i | i | -0.82 | -9.41* | i | 29.5%* | i | 32.5%*
CCOC(=O)CN1C(=O)NC2(CCCc3ccccc32)C1=O (centres undefined) | -4.0 | i | i | 1.8 | i | i | x | x | x
CCC(C)(C)NC(=O)CSc1nc(Cc2ccccc2)nc2ccccc12 | -8.7 | i | i | -1.47 | i | i | x | x | x
Cc1ccc(CN2C(=O)C(Cc3ccccc3)Nc3ncnc(N4CCCCC4)c32)cc1 (centres undefined) | -8.5 | i | i | 1.61 | -13.7* | i | 64.5%* | i | 38.0%*
COc1ccc(C(=O)/C=C/c2ccc(OC)c(COc3ccccc3F)c2)cc1 | -9.2 | i | i | 1.88 | -16* | i | 70.0%* | i | 31.0%*
